Data as given in ChEMBL document CHEMBL1127344, “Tridentate ligands containing the SNS donor atom set as a novel backbone for the development of technetium brain-imaging agents” (J Med Chem, 1994).

Assays:
Mus musculus [1] = species: Mus musculus; assay: Tested for biodistribution of compound at 5 min in mice spleen; type: ADME, organism-based; details: in vivo
Outline: (§1)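 Male Swiss albino mice, at least five per group, received HPLC-purified 99mTc complex by tail vein. The complex was reconstituted in 50% methanol (0.1 mL, 2-3 μCi). Mice were killed by cardiectomy under light ether at 1-60 min pi. Organs were weighed and γ-counted against a 1% injected-dose standard to give % dose/organ. Blood and muscle were taken as 7% and 43% of body weight.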

Mus musculus [2] = species: Mus musculus; assay: Tested for biodistribution of compound at 5 min in mice intestine; type: ADME, organism-based; details: in vivo; outline: as §1
Mus musculus [3] = species: Mus musculus; assay: Tested for biodistribution of compound at 60 min in mice intestine; type: ADME, organism-based; details: in vivo, 1 h; outline: as §1
Mus musculus [4] = species: Mus musculus; assay: Tested for biodistribution of compound at 10 min in mice blood; type: ADME, organism-based; details: in vivo
Outline: (§2)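 Male Swiss albino mice, at least five per group, received 0.1 mL (2-3 μCi) of HPLC-purified 99mTc complex reconstituted in 50% methanol by tail vein. They were killed by cardiectomy under light ether anesthesia at set times (1-60 min pi). Organs were weighed and γ-counted against a 1% injected-dose standard to give % dose/organ. Blood and muscle were taken as 7% and 43% of body weight.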

Mus musculus [5] = species: Mus musculus; assay: Tested for biodistribution of compound at 30 min in mice kidney; type: ADME, organism-based; details: in vivo, 0.5 h; outline: as §2
Mus musculus [6] = species: Mus musculus; assay: Tested for biodistribution of compound at 30 min in mice blood; type: ADME, organism-based; details: in vivo, 0.5 h; outline: as §2
Mus musculus [7] = species: Mus musculus; assay: Tested for biodistribution of compound at 60 min in mice kidney; type: ADME, organism-based; details: in vivo, 1 h; outline: as §1
Mus musculus [8] = species: Mus musculus; assay: Tested for biodistribution of compound at 30 min in mice intestine; type: ADME, organism-based; details: in vivo, 0.5 h; outline: as §2
Mus musculus [9] = species: Mus musculus; assay: Tested for biodistribution of compound at 10 min in mice urine; type: ADME, organism-based; details: in vivo; outline: as §2
Mus musculus [10] = species: Mus musculus; assay: Tested for biodistribution of compound at 60 min in mice stomach; type: ADME, organism-based; details: in vivo, 1 h; outline: as §1
Mus musculus [11] = species: Mus musculus; assay: Tested for biodistribution of compound at 1 min in mice blood; type: ADME, organism-based; details: in vivo; outline: as §2
Mus musculus [12] = species: Mus musculus; assay: Tested for biodistribution of compound at 10 min in mice intestine; type: ADME, organism-based; details: in vivo; outline: as §2
Mus musculus [13] = species: Mus musculus; assay: Tested for biodistribution of compound at 1 min in mice spleen; type: ADME, organism-based; details: in vivo; outline: as §2
Mus musculus [14] = species: Mus musculus; assay: Tested for biodistribution of compound at 30 min in mice spleen; type: ADME, organism-based; details: in vivo, 0.5 h; outline: as §2
Mus musculus [15] = species: Mus musculus; assay: Tested for biodistribution of compound at 60 min in mice lungs; type: ADME, organism-based, Lung; details: in vivo, 1 h; outline: as §1
Mus musculus [16] = species: Mus musculus; assay: Tested for biodistribution of compound at 5 min in mice muscle; type: ADME, organism-based, Muscle tissue; details: in vivo; outline: as §1
Mus musculus [17] = species: Mus musculus; assay: Tested for biodistribution of compound at 60 min in mice blood; type: ADME, organism-based; details: in vivo, 1 h; outline: as §1
Mus musculus [18] = species: Mus musculus; assay: Tested for biodistribution of compound at 10 min in mice spleen; type: ADME, organism-based; details: in vivo; outline: as §2
Mus musculus [19] = species: Mus musculus; assay: Tested for biodistribution of compound at 30 min in mice brain; type: ADME, organism-based; details: in vivo, 0.5 h; outline: as §2
Mus musculus [20] = species: Mus musculus; assay: Tested for biodistribution of compound at 30 min in mice lungs; type: ADME, organism-based, Lung; details: in vivo, 0.5 h; outline: as §2
Mus musculus [21] = species: Mus musculus; assay: Tested for biodistribution of compound at 60 min in mice spleen; type: ADME, organism-based; details: in vivo, 1 h; outline: as §1
Mus musculus [22] = species: Mus musculus; assay: Tested for biodistribution of compound at 5 min in mice kidney; type: ADME, organism-based; details: in vivo; outline: as §1
Mus musculus [23] = species: Mus musculus; assay: Tested for biodistribution of compound at 5 min in mice heart; type: ADME, organism-based; details: in vivo; outline: as §1
Mus musculus [24] = species: Mus musculus; assay: Tested for biodistribution of compound at 60 min in mice heart; type: ADME, organism-based; details: in vivo, 1 h; outline: as §1
Mus musculus [25] = species: Mus musculus; assay: Tested for biodistribution of compound at 1 min in mice muscle; type: ADME, organism-based, Muscle tissue; details: in vivo; outline: as §2
Mus musculus [26] = species: Mus musculus; assay: Tested for biodistribution of compound at 5 min in mice iver; type: ADME, organism-based, Liver; details: in vivo; outline: as §1
Mus musculus [27] = species: Mus musculus; assay: Tested for biodistribution of compound at 60 min in mice urine; type: ADME, organism-based; details: in vivo, 1 h; outline: as §1
Mus musculus [28] = species: Mus musculus; assay: Tested for biodistribution of compound at 30 min in mice muscle; type: ADME, organism-based, Muscle tissue; details: in vivo, 0.5 h; outline: as §2
Mus musculus [29] = species: Mus musculus; assay: Tested for biodistribution of compound at 1 min in mice kidney; type: ADME, organism-based; details: in vivo; outline: as §2
Mus musculus [30] = species: Mus musculus; assay: Tested for biodistribution of compound at 5 min in mice lungs; type: ADME, organism-based, Lung; details: in vivo; outline: as §1
Mus musculus [31] = species: Mus musculus; assay: Tested for biodistribution of compound at 30 min in mice heart; type: ADME, organism-based; details: in vivo, 0.5 h; outline: as §2
Mus musculus [32] = species: Mus musculus; assay: Tested for biodistribution of compound at 10 min in mice brain; type: ADME, organism-based; details: in vivo; outline: as §2
Mus musculus [33] = species: Mus musculus; assay: Tested for biodistribution of compound at 30 min in mice urine; type: ADME, organism-based; details: in vivo, 0.5 h; outline: as §2
Mus musculus [34] = species: Mus musculus; assay: Tested for biodistribution of compound at 1 min in mice stomach; type: ADME, organism-based; details: in vivo; outline: as §2
Mus musculus [35] = species: Mus musculus; assay: Tested for biodistribution of compound at 10 min in mice muscle; type: ADME, organism-based, Muscle tissue; details: in vivo; outline: as §2
Mus musculus [36] = species: Mus musculus; assay: Tested for biodistribution of compound at 10 min in mice stomach; type: ADME, organism-based; details: in vivo; outline: as §2
Mus musculus [37] = species: Mus musculus; assay: Tested for biodistribution of compound at 1 min in mice liver; type: ADME, organism-based; details: in vivo; outline: as §2
Mus musculus [38] = species: Mus musculus; assay: Tested for biodistribution of compound at 30 min in mice stomach; type: ADME, organism-based; details: in vivo, 0.5 h; outline: as §2
Mus musculus [39] = species: Mus musculus; assay: Tested for biodistribution of compound at 1 min in mice brain; type: ADME, organism-based; details: in vivo; outline: as §2
Mus musculus [40] = species: Mus musculus; assay: Tested for biodistribution of compound at 1 min in mice intestine; type: ADME, organism-based; details: in vivo; outline: as §2
Mus musculus [41] = species: Mus musculus; assay: Tested for biodistribution of compound at 60 min in mice brain; type: ADME, organism-based; details: in vivo, 1 h; outline: as §1
Mus musculus [42] = species: Mus musculus; assay: Tested for biodistribution of compound at 1 min in mice lungs; type: ADME, organism-based, Lung; details: in vivo; outline: as §2
Mus musculus [43] = species: Mus musculus; assay: Tested for biodistribution of compound at 10 min in mice kidney; type: ADME, organism-based; details: in vivo; outline: as §2
Mus musculus [44] = species: Mus musculus; assay: Tested for biodistribution of compound at 60 min in mice muscle; type: ADME, organism-based, Muscle tissue; details: in vivo, 1 h; outline: as §1
Mus musculus [45] = species: Mus musculus; assay: Tested for biodistribution of compound at 1 min in mice heart; type: ADME, organism-based; details: in vivo; outline: as §2
Mus musculus [46] = species: Mus musculus; assay: Tested for biodistribution of compound at 10 min in mice lungs; type: ADME, organism-based, Lung; details: in vivo; outline: as §2
Mus musculus [47] = species: Mus musculus; assay: Tested for biodistribution of compound at 60 min in mice iver; type: ADME, organism-based, Liver; details: in vivo, 1 h; outline: as §1
Mus musculus [48] = species: Mus musculus; assay: Tested for biodistribution of compound at 10 min in mice iver; type: ADME, organism-based, Liver; details: in vivo; outline: as §2
Mus musculus [49] = species: Mus musculus; assay: Tested for biodistribution of compound at 30 min in mice iver; type: ADME, organism-based, Liver; details: in vivo, 0.5 h; outline: as §2
Mus musculus [50] = species: Mus musculus; assay: Tested for biodistribution of compound at 10 min in mice heart; type: ADME, organism-based; details: in vivo; outline: as §2
Mus musculus [51] = species: Mus musculus; assay: Tested for biodistribution of compound at 5 min in mice stomach; type: ADME, organism-based; details: in vivo; outline: as §1
Mus musculus [52] = species: Mus musculus; assay: Tested for biodistribution of compound at 5 min in mice blood; type: ADME, organism-based; details: in vivo; outline: as §1
Mus musculus [53] = species: Mus musculus; assay: Tested for biodistribution of compound at 5 min in mice brain; type: ADME, organism-based; details: in vivo; outline: as §1

Substance: [4-methoxythio)phenolato][N,N-bis(2-mercaptoethyl)-2-(ethylthio)ethylamine] oxotechnetium
- Dose/organ (Mus musculus [1]): 0.21%
- Dose/organ (Mus musculus [2]): 9.31%
- Dose/organ (Mus musculus [3]): 44.3%
- Dose/organ (Mus musculus [4]): 1.24%
- Dose/organ (Mus musculus [5]): 1.04%
- Dose/organ (Mus musculus [6]): 0.8%
- Dose/organ (Mus musculus [7]): 0.54%
- Dose/organ (Mus musculus [8]): 43.12%
- Dose/organ (Mus musculus [9]): 0.27%
- Dose/organ (Mus musculus [10]): 1.1%
- Dose/organ (Mus musculus [11]): 5.77%
- Dose/organ (Mus musculus [12]): 15.44%
- Dose/organ (Mus musculus [13]): 0.06%
- Dose/organ (Mus musculus [14]): 0.06%
- Dose/organ (Mus musculus [15]): 0.26%
- Dose/organ (Mus musculus [16]): 25.57%
- Dose/organ (Mus musculus [17]): 0.79%
- Dose/organ (Mus musculus [18]): 0.16%
- Dose/organ (Mus musculus [19]): 0.39%
- Dose/organ (Mus musculus [20]): 0.52%
- Dose/organ (Mus musculus [21]): 0.03%
- Dose/organ (Mus musculus [22]): 2.45%
- Dose/organ (Mus musculus [23]): 0.59%
- Dose/organ (Mus musculus [24]): 0.05%
- Dose/organ (Mus musculus [25]): 34.39%
- Dose/organ (Mus musculus [26]): 16.97%
- Dose/organ (Mus musculus [27]): 1.79%
- Dose/organ (Mus musculus [28]): 10.41%
- Dose/organ (Mus musculus [29]): 2.3%
- Dose/organ (Mus musculus [30]): 1.52%
- Dose/organ (Mus musculus [31]): 0.11%
- Dose/organ (Mus musculus [32]): 1.57%
- Dose/organ (Mus musculus [33]): 0.77%
- Dose/organ (Mus musculus [34]): 0.35%
- Dose/organ (Mus musculus [35]): 20.29%
- Dose/organ (Mus musculus [36]): 1.02%
- Dose/organ (Mus musculus [37]): 3.58%
- Dose/organ (Mus musculus [38]): 0.37%
- Dose/organ (Mus musculus [39]): 3.68%
- Dose/organ (Mus musculus [40]): 4.14%
- Dose/organ (Mus musculus [41]): 0.15%
- Dose/organ (Mus musculus [42]): 5.25%
- Dose/organ (Mus musculus [43]): 1.76%
- Dose/organ (Mus musculus [44]): 5.27%
- Dose/organ (Mus musculus [45]): 4.02%
- Dose/organ (Mus musculus [46]): 1.05%
- Dose/organ (Mus musculus [47]): 18.03%
- Dose/organ (Mus musculus [48]): 24.79%
- Dose/organ (Mus musculus [49]): 24.36%
- Dose/organ (Mus musculus [50]): 0.31%
- Dose/organ (Mus musculus [51]): 0.73%
- Dose/organ (Mus musculus [52]): 1.66%
- Dose/organ (Mus musculus [53]): 2.43%
